Test results: paper PMC7458062 (ACS Infectious Diseases, 2020)

Experiments:
[1] = tested on: E. coli DH10B blaCTX-M-9; format: cell-based; settings: Escherichia coli, read-out: MIC of FEP, E. coli, DH10B blaCTX-M-9
[2] = tested on: P. aeruginosa 18SH strain, blaPDC; format: cell-based; settings: Pseudomonas aeruginosa, read-out: MIC of CAZ, P. aer. 18SH blaPDC
Outline: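 CLSI broth microdilution in Mueller-Hinton broth, with inoculum at 6 × 10^4 cfu/mL final. Ceftazidime was tested from 128 to 0.06 μg/mL, with test compound held constant at 4 μg/mL. Plates were incubated overnight at 37 °C and MICs were recorded the next day.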

CO/N=C(\C(=O)N[C@@H]1C(=O)N2C(C(=O)[O-])=C(C[N+]3(C)CCCC3)CS[C@H]12)c1csc(N)n1 [FEP, cefepime]
MIC [1]: 8 µg/mL

CC(C)(O/N=C(\C(=O)N[C@@H]1C(=O)N2C(C(=O)[O-])=C(C[n+]3ccccc3)CS[C@H]12)c1csc(N)n1)C(=O)O [CAZ, ceftazidime]
MIC [2]: 64 µg/mL
